# Legend:
# [1] = biological target: Ribosomal protein S6 kinase alpha-1 (Homo sapiens) (UniProt Q15418); assay: Inhibition of RSK1 assessed as residual activity at 0.1 uM by Cherenkov counting relative to control
# Method in brief: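 Single-concentration screen at 0.1 μM in a 76-kinase panel. ATP for each kinase was set near its Km for ATP. Residual activity is given as a percentage of control assays without compound, mean of n = 3 ± SD.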
# [2] = biological target: Maternal embryonic leucine zipper kinase (Homo sapiens) (UniProt Q14680); assay: Inhibition of MELK assessed as residual activity at 0.1 uM by Cherenkov counting relative to control in presence of 50 uM ATP
# Chain of Maternal embryonic leucine zipper kinase (Homo sapiens) (Q14680 whole entry, looked up): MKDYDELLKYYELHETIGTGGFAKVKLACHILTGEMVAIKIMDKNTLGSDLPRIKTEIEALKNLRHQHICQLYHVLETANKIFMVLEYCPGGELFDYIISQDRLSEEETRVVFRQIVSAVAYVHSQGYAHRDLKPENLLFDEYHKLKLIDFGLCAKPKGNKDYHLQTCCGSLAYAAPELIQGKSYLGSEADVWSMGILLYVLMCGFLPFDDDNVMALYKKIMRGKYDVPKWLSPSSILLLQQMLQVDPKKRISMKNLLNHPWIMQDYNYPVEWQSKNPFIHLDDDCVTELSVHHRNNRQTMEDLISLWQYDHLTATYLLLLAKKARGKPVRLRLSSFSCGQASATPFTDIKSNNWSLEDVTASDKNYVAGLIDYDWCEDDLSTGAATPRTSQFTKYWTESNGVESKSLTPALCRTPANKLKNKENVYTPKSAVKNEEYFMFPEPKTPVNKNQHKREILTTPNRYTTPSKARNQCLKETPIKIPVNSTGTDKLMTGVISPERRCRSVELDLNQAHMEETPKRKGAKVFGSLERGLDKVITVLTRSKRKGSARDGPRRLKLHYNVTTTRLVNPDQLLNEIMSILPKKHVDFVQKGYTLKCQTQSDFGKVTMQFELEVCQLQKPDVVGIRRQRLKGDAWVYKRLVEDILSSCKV
# Method in brief: (§1)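 Single-concentration selectivity screen at 0.1 μM against a panel of 76 protein kinases. Each kinase was run at an ATP level approximating its Km for ATP. Output is mean residual activity as % of the control assay without compound, n = 3 ± SD.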
# [3] = biological target: T1, Serine/threonine-protein kinase Nek2 (Homo sapiens) (UniProt P51955); assay: Inhibition of NEK2a assessed as residual activity at 0.1 uM by Cherenkov counting relative to control in presence of 50 uM ATP; method in brief: as §1
# T1 sequence (whole entry): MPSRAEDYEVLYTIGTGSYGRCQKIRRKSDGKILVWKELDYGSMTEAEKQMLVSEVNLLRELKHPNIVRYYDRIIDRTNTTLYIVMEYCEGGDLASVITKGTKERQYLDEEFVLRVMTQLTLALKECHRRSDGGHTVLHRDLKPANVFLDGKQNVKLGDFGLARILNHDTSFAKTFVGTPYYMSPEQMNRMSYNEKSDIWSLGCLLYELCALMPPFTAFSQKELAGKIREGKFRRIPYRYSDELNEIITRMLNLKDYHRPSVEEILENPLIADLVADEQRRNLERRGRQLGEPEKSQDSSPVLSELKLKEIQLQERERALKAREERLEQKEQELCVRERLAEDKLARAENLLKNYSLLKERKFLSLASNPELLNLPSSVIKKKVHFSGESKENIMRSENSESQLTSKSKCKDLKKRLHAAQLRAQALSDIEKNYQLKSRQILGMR
# [4] = biological target: Tyrosine-protein kinase Lck (Homo sapiens) (UniProt P06239); assay: Inhibition of Lck assessed as residual activity at 0.1 uM by Cherenkov counting relative to control in presence of 50 uM ATP; method in brief: as §1
# Chain of Tyrosine-protein kinase Lck (Homo sapiens) (P06239 2-509 limits assumed): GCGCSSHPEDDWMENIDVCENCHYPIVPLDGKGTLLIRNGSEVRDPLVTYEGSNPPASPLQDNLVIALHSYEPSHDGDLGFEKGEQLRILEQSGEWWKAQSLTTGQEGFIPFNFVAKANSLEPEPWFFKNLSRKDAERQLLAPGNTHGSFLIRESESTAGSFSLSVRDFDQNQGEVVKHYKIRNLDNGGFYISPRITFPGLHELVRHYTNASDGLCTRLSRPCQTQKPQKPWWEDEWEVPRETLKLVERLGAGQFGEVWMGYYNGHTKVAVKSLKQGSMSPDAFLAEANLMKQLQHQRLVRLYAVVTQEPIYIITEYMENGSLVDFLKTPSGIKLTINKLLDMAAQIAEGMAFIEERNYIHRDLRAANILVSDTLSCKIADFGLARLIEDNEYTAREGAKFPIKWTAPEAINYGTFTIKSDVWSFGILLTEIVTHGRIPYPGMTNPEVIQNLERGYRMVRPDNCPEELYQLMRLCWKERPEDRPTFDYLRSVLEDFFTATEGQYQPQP
# [5] = biological target: RAC-beta serine/threonine-protein kinase (Homo sapiens) (UniProt P31751); assay: Inhibition of PKBbeta assessed as residual activity at 10 uM by Cherenkov counting relative to control in presence of 50 uM ATP
# Chain of RAC-beta serine/threonine-protein kinase (Homo sapiens) (P31751 whole entry): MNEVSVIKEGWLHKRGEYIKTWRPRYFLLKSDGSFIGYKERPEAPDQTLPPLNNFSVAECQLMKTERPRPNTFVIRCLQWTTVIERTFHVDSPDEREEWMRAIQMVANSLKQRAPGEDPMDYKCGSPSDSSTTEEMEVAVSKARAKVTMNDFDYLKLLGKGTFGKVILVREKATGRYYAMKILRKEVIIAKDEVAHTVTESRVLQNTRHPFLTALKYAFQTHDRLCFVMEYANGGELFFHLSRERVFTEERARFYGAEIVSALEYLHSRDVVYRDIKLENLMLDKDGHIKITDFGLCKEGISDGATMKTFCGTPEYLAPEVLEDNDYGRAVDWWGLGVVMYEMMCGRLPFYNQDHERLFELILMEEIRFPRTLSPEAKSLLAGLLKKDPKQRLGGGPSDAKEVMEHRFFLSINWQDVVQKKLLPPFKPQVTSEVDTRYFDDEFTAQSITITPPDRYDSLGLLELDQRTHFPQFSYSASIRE
# Method in brief: (§2)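 Single-concentration profiling at 10 μM in a 78-kinase panel. Kinase activity is expressed as a percentage of control assays run without compound.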
# [6] = biological target: Serine/threonine-protein kinase Chk2 (Homo sapiens) (UniProt O96017); assay: Inhibition of CHK2 assessed as residual activity at 10 uM by Cherenkov counting relative to control in presence of 20 uM ATP
# Chain of Serine/threonine-protein kinase Chk2 (Homo sapiens) (O96017 whole entry): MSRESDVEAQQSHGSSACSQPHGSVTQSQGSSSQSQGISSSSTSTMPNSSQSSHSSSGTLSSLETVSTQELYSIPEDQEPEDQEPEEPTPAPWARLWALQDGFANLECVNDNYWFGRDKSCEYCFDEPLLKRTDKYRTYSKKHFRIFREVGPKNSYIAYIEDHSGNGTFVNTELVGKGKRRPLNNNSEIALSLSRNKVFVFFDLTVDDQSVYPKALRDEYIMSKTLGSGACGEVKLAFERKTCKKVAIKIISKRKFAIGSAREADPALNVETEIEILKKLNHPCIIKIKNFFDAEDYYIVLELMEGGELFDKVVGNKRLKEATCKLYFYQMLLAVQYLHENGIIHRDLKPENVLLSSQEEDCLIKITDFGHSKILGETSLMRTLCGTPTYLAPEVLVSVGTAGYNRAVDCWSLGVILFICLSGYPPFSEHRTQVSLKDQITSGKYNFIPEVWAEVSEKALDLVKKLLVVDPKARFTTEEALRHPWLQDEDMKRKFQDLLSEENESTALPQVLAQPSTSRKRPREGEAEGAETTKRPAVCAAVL
# Method in brief: (§3)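 Single-point profiling at 10 µM in a panel of 78 protein kinases. Kinase activity is expressed as a percentage relative to control assays without compound.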
# [7] = biological target: T2, Serine/threonine-protein kinase BRSK2 (Homo sapiens) (UniProt Q8IWQ3); assay: Inhibition of BRSK2 assessed as residual activity at 10 uM by Cherenkov counting relative to control in presence of 50 uM ATP; method in brief: as §3
# T2 sequence (whole entry): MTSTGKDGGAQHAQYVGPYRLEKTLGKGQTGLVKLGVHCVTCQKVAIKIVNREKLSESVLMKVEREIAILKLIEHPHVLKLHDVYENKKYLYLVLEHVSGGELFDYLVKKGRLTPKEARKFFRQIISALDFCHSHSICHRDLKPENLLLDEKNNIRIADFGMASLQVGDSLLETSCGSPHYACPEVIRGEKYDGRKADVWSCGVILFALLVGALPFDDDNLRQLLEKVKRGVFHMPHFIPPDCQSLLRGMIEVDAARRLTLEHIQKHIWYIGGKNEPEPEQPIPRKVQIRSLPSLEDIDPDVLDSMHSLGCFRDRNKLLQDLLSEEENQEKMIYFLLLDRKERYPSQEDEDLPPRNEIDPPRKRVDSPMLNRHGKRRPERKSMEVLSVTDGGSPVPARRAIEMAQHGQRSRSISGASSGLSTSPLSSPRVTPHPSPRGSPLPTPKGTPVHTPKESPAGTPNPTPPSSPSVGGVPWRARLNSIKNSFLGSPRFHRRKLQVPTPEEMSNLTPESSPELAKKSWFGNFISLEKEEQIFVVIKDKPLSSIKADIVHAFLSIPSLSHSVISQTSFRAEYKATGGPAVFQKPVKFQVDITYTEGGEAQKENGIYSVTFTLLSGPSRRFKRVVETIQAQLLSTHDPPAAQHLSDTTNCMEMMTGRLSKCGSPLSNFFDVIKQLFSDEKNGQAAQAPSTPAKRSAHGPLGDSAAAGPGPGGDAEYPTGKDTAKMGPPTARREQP
# [8] = biological target: T3, Eukaryotic elongation factor 2 kinase (Homo sapiens) (UniProt O00418); assay: Inhibition of EF2K assessed as residual activity at 10 uM by Cherenkov counting relative to control in presence of 5 uM ATP; method in brief: as §3
# T3 sequence (whole entry): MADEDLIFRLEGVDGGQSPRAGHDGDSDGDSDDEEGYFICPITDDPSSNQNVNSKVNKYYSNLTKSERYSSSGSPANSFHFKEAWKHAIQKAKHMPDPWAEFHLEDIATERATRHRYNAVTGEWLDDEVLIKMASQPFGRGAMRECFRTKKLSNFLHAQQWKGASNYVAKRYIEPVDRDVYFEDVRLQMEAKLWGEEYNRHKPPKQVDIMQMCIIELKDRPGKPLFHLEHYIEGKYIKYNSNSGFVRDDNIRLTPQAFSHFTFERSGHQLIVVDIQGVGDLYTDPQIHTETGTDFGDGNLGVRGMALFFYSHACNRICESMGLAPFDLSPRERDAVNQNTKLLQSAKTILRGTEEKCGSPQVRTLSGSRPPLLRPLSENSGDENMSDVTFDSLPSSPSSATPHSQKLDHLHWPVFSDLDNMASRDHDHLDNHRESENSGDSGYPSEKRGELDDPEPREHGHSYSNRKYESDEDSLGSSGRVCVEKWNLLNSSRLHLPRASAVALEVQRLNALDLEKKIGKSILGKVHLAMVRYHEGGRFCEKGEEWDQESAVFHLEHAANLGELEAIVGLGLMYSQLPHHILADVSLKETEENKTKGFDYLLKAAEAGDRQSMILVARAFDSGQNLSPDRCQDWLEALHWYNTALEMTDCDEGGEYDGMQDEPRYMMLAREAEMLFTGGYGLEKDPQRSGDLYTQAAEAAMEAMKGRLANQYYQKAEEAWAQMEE
# [9] = biological target: Serine/threonine-protein kinase PAK 6 (Homo sapiens) (UniProt Q9NQU5); assay: Inhibition of PAK6 assessed as residual activity at 10 uM by Cherenkov counting relative to control in presence of 20 uM ATP
# Chain of Serine/threonine-protein kinase PAK 6 (Homo sapiens) (Q9NQU5 whole entry, looked up): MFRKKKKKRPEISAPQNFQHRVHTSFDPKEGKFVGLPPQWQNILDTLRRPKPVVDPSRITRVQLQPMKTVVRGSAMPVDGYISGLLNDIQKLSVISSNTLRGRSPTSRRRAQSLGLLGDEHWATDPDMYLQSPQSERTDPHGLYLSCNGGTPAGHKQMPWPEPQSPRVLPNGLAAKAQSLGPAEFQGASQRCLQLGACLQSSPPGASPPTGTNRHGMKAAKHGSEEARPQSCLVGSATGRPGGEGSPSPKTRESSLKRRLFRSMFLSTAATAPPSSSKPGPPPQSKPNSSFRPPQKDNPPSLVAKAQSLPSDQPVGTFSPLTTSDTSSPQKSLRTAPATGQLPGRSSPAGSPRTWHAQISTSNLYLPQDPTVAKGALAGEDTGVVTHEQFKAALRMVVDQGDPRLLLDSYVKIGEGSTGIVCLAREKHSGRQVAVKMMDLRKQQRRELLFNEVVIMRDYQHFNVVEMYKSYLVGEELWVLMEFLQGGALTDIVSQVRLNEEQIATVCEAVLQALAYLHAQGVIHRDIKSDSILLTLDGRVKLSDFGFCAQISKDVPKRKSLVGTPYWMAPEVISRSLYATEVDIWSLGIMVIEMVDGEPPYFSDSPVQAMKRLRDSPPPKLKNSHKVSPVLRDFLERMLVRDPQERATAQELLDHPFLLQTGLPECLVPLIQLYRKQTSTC
# [10] = biological target: Tyrosine-protein kinase SYK (Homo sapiens) (UniProt P43405); assay: Inhibition of SYK assessed as residual activity at 10 uM by Cherenkov counting relative to control in presence of 20 uM ATP; method in brief: as §2
# Chain of Ribosomal protein S6 kinase alpha-1 (Homo sapiens) (Q15418 whole entry): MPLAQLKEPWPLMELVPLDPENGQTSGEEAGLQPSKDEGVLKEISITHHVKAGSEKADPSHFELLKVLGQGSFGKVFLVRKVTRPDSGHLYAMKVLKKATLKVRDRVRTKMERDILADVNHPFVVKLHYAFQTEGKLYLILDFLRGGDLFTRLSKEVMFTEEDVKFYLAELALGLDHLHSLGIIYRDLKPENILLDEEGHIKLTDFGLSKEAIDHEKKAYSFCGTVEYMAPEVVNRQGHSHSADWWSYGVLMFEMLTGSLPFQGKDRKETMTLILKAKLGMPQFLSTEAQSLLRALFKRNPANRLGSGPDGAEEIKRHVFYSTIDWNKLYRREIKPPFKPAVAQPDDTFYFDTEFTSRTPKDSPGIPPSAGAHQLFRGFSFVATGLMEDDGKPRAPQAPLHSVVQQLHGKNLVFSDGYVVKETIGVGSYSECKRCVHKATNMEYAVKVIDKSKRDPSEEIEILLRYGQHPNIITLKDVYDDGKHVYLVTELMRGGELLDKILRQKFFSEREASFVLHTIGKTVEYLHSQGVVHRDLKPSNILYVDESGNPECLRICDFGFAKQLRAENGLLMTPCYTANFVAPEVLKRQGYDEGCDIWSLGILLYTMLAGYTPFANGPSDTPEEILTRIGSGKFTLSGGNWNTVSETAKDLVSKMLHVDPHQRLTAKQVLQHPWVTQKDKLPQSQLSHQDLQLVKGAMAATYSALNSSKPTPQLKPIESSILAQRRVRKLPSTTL
Activity [1],Activity [2],Activity [3],Activity [4],Activity [5],Activity [6],Activity [7],Activity [8],Activity [9],Activity [10],Structure (SMILES)
80%,92%,92%,74%,–,–,–,–,–,–,COc1ccc(/C=C/C(=O)Nc2cc(-c3[nH]c([S+](C)[O-])nc3-c3ccc(F)cc3)ccn2)c(OC)c1 (stereo not given)
–,–,–,–,104%,109%,93%,107%,102%,114%,CC(C)c1noc(-c2ccc(F)cc2)c1-c1ccncc1
–,–,–,–,101%,104%,87%,107%,100%,131%,CC(C)c1onc(-c2ccc(F)cc2)c1-c1ccncc1
78%,81%,91%,50%,–,–,–,–,–,–,COc1ccc(/C=C/C(=O)Nc2cc(-c3[nH]c(SC)nc3-c3ccc(F)cc3)ccn2)c(OC)c1
